Measurements published in ChEMBL document CHEMBL3112527, “Quinoline-pyrimidine hybrids: synthesis, antiplasmodial activity, SAR, and mode of action studies” (J Med Chem, 2014).
In brackets after ≈: the same amount, converted by molar mass. Activity calls are given as the source filed them. The calls are words filed in the database; no cut-off is given here.

Experiments:
[1] = Selectivity index, ratio of CC50 for cat CRFK cells to IC50 for chloroquine-resistant asexual erythrocytic stage of Plasmodium falciparum Dd2; assay type: functional
Method in brief: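 Ratio of CRFK CC50 (μM) to Dd2 IC50 […]. CC50 is the 50% cytotoxic concentration in feline kidney CRFK cells, measured as cell viability by colorimetric formazan-based MTS assay. Dd2 IC50 is from the parasite LDH growth-inhibition assay.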

Feline coronavirus = test: Antiviral activity against Feline coronavirus infected in cat CRFK cells assessed as inhibition of virus-induced cytopathicity; assay type: functional, organism-based
Method in brief: (§1)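 Confluent monolayers (HEL, Vero, HeLa or CrFK, as applicable) were inoculated with 100 CCID50 of virus, with 1 CCID50 being the dose that infects 50% of cultures. Infection ran in the presence of varying compound concentrations. Inhibition of virus-induced cytopathicity was scored against infected cultures left untreated.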

[2] = Cytotoxicity against cat CRFK cells assessed as cell viability by MTS assay; assay type: cell-based, Felis catus
Method in brief: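 CRFK cells were exposed to varying sample concentrations. Cell viability was measured with the colorimetric formazan-based MTS assay, and the 50% cytotoxic concentration (CC50) was derived from it.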

Plasmodium falciparum [3] = test: Antiplasmodial activity against chloroquine-resistant asexual erythrocytic stage of Plasmodium falciparum Dd2 assessed as parasite growth inhibition by lactate dehydrogenase assay; assay type: functional, organism-based
Method in brief: (§2)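 Parasite lactate dehydrogenase assay (modified Makler method). Samples held as 20 mg/mL stocks in DMSO, diluted on test day. Full dose-response: starting at 10 μg/mL, 2-fold serial dilution in complete medium over 10 concentrations down to 0.02 μg/mL. Chloroquine, artesunate and MMV390048 served as references. IC50 from nonlinear dose-response curve fitting; mean of three independent experiments.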

Sindbis virus = test: Antiviral activity against Sindbis virus infected in African green monkey Vero cells assessed as inhibition of virus-induced cytopathicity; assay type: functional, organism-based
Influenza A virus = test: Antiviral activity against influenza A virus H1N1 infected in MDCK cells assessed as inhibition of virus-induced cytopathicity; assay type: functional, organism-based
Method in brief: (§3)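 Confluent monolayers in 96-well plates were inoculated with 100 CCID50 of virus in the presence of varying concentrations of compound. Read-out was inhibition of virus-induced cytopathicity, compared with untreated infected cultures. Cytotoxicity was judged microscopically or by MTT viability staining.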

[4] = Solubility of the compound in octanol at pH 7.4 by HPLC analysis; assay type: physicochemical
Plasmodium falciparum [5] = test: Antiplasmodial activity against chloroquine-sensitive asexual erythrocytic stage of Plasmodium falciparum D10 assessed as parasite growth inhibition by lactate dehydrogenase assay; assay type: functional, organism-based; method in brief: as §2
Influenza A virus H3N2 = test: Antiviral activity against Influenza A virus H3N2 infected in MDCK cells assessed as inhibition of virus-induced cytopathicity; assay type: functional, organism-based; method in brief: as §3
Human alphaherpesvirus 2 = test: Antiviral activity against HSV-2 G infected in HEL cells assessed as inhibition of virus-induced cytopathicity; assay type: functional, organism-based; conditions: strain G; method in brief: as §1
Human betaherpesvirus 5 [6] = test: Antiviral activity against Cytomegalovirus Davis infected in HEL cells assessed as inhibition of virus-induced cytopathicity; assay type: functional, organism-based
[7] = n-octanol-PBS buffer distribution coefficient, log D of the compound at pH 7.4 after 24 hrs by HPLC analysis; assay type: physicochemical
Human alphaherpesvirus 3 = test: Antiviral activity against Varicella-zoster virus infected in HEL cells assessed as inhibition of virus-induced cytopathicity; assay type: functional, organism-based
Vaccinia virus = test: Antiviral activity against Vaccinia virus infected in HEL cells assessed as inhibition of virus-induced cytopathicity; assay type: functional, organism-based; conditions: Orthopoxvirus vaccinia; method in brief: as §3
Human respirovirus 3 = test: Antiviral activity against parainfluenza virus 3 infected in African green monkey Vero cells assessed as inhibition of virus-induced cytopathicity; assay type: functional, organism-based; method in brief: as §1
Coxsackievirus B4 [8] = test: Antiviral activity against Coxsackievirus B4 infected in African green monkey Vero cells assessed as inhibition of virus-induced cytopathicity; assay type: functional, organism-based; method in brief: as §1
Human alphaherpesvirus 1 [9] = test: Antiviral activity against HSV-1 KOS infected in HEL cells assessed as inhibition of virus-induced cytopathicity; assay type: functional, organism-based; method in brief: as §1
[10] = Aqueous solubility of the compound in PBS buffer at pH 7.4 after 24 hrs by HPLC analysis; assay type: physicochemical; conditions: pH 7.4, 24 h
Punta Toro virus = test: Antiviral activity against Punta Toro virus infected in African green monkey Vero cells assessed as inhibition of virus-induced cytopathicity; assay type: functional, organism-based; method in brief: as §1
Human alphaherpesvirus 1 [11] = test: Antiviral activity against thymidine kinase-negative acyclovir-resistant HSV-1 KOS infected in HEL cells assessed as inhibition of virus-induced cytopathicity; assay type: functional, organism-based; method in brief: as §3
Coxsackievirus B4 [12] = test: Antiviral activity against Coxsackievirus B4 infected in human HeLa cells assessed as inhibition of virus-induced cytopathicity; assay type: functional, organism-based; method in brief: as §1
[13] = system: Mammalian orthoreovirus 1; test: Antiviral activity against Reovirus 1 infected in African green monkey Vero cells assessed as inhibition of virus-induced cytopathicity; assay type: functional, organism-based; method in brief: as §1
[14] = Cytotoxicity against human HeLa cells assessed as alteration of cell morphology by microscopic analysis; assay type: cell-based; conditions: read-out: MIC
Method in brief: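 Cells (Vero, HEL, MDCK or HeLa) were exposed to a range of sample concentrations. The value reported is the concentration required to cause a microscopically detectable alteration of normal cell morphology.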

Felid alphaherpesvirus 1 = test: Antiviral activity against Feline herpesvirus infected in cat CRFK cells assessed as inhibition of virus-induced cytopathicity; assay type: functional, organism-based; method in brief: as §1
[15] = system: Vesicular stomatitis virus; test: Antiviral activity against Vesicular stomatitis virus infected in human HeLa cells assessed as inhibition of virus-induced cytopathicity; assay type: functional, organism-based; method in brief: as §3
[16] = system: Vesicular stomatitis virus; test: Antiviral activity against Vesicular stomatitis virus infected in HEL cells assessed as inhibition of virus-induced cytopathicity; assay type: functional, organism-based; method in brief: as §3
[17] = system: Respiratory syncytial virus; test: Antiviral activity against Respiratory syncytial virus infected in human HeLa cells assessed as inhibition of virus-induced cytopathicity; assay type: functional, organism-based; method in brief: as §1
Human betaherpesvirus 5 [18] = test: Antiviral activity against Cytomegalovirus AD169 infected in HEL cells assessed as inhibition of virus-induced cytopathicity; assay type: functional, organism-based

Structure (SMILES) | Ratio CC50/IC50 [1] | inhibition (Feline coronavirus) | CC50 [2] [nM] | IC50 (Plasmodium falciparum [3]) [nM] | inhibition (Sindbis virus) | inhibition (Influenza A virus) | solubility [4] [µM] | IC50 (Plasmodium falciparum [5]) [nM] | inhibition (Influenza A virus H3N2) | inhibition (Human alphaherpesvirus 2) | inhibition (Human betaherpesvirus 5 [6]) | logD at 24 h [7] | inhibition (Human alphaherpesvirus 3) | inhibition (Vaccinia virus) | inhibition (Human respirovirus 3) | inhibition (Coxsackievirus B4 [8]) | inhibition (Human alphaherpesvirus 1 [9]) | solubility [10] [µM] | inhibition (Punta Toro virus) | inhibition (Human alphaherpesvirus 1 [11]) | other results
Clc1ccc2c(NCCNc3nccc(Cl)n3)ccnc2c1 | >12.53 | inactive | > 100000 | 7680 | inactive | inactive | 2.85 (≈ 0.952 µg/mL) | 2510 | inactive | inactive | inactive | 0.501 | inactive | inactive | inactive | inactive | inactive | 0.9 (≈ 0.301 µg/mL) | inactive | inactive | inhibition (Coxsackievirus B4 [12]): inactive; inhibition [13]: inactive; MCC [14]: > 100 µM; inhibition (Felid alphaherpesvirus 1): inactive; inhibition [15]: inactive; inhibition [16]: inactive; inhibition [17]: inactive; inhibition (Human betaherpesvirus 5 [18]): inactive
Clc1ccc2c(NCCCNc3ccnc(N4CCOCC4)n3)ccnc2c1 | >247 | inactive | > 100000 | 404 | inactive | inactive | 1.27 (≈ 0.507 µg/mL) | 70 | inactive | inactive | inactive | 0.363 | inactive | inactive | inactive | inactive | inactive | 0.55 (≈ 0.219 µg/mL) | inactive | inactive | inhibition (Coxsackievirus B4 [12]): inactive; inhibition [13]: inactive; MCC [14]: 100 µM; inhibition (Felid alphaherpesvirus 1): inactive; inhibition [15]: inactive; inhibition [16]: inactive; inhibition [17]: inactive; inhibition (Human betaherpesvirus 5 [18]): inactive
Clc1ccc2c(NCCCCCCCCNc3ccnc(Cl)n3)ccnc2c1 | 9 | inactive | 8000 | 883 | inactive | inactive | 2.41 (≈ 1.01 µg/mL) | 912 | inactive | inactive | inactive | 1.48 | inactive | inactive | inactive | inactive | inactive | 0.08 (≈ 0.0335 µg/mL) | inactive | inactive | inhibition (Coxsackievirus B4 [12]): inactive; inhibition [13]: inactive; MCC [14]: 4 µM; inhibition (Felid alphaherpesvirus 1): inactive; inhibition [15]: inactive; inhibition [16]: inactive; inhibition [17]: inactive; inhibition (Human betaherpesvirus 5 [18]): inactive
Clc1ccc2c(NCCCCNc3nccc(Cl)n3)ccnc2c1 | >518 | inactive | > 100000 | 193 | inactive | inactive | 3.86 (≈ 1.4 µg/mL) | 179 | inactive | inactive | inactive | 0.742 | inactive | inactive | inactive | inactive | inactive | 0.7 (≈ 0.254 µg/mL) | inactive | inactive | inhibition (Coxsackievirus B4 [12]): inactive; inhibition [13]: inactive; MCC [14]: 100 µM; inhibition (Felid alphaherpesvirus 1): inactive; inhibition [15]: inactive; inhibition [16]: inactive; inhibition [17]: inactive; inhibition (Human betaherpesvirus 5 [18]): inactive
